Residues, ends and D or L forms follow the SMILES beside them. *: point of attachment. Boc = CC(C)(C)OC(=O)*

Our source for the Activity, IC50 and ED50 values is ChEMBL document CHEMBL1122872, “Synthesis and biological activities of some pseudo-peptide analogues of tetragastrin: the importance of the peptide backbone” (J Med Chem, 1985).

The subject of assay [1] is Rattus norvegicus. The experiment in a line: Compound was tested in vivo for activity against gastrin induced acid secretion in rat; agonist. The format is functional, organism-based. The settings on record: filed as agonist.
Assay [2] is described as follows: Compound was tested in vitro for inhibition of [125I](Leu15)-HG-17 binding to isolated gastric mucosal cells. In kind it is tissue-based, Rattus norvegicus, Gastric mucosa. Summed up:
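Fundic mucosal cells, dispersed by collagenase/EDTA (about 45% parietal cells, 95% viable), were incubated at 5 × 10^6 cells/mL in Earle's medium without bicarbonate (10 mM Hepes, 0.2% BSA, pH 7.4). Incubation was with 20 pM [125I]-(Leu15)-HG-17 for 30 min at 37 °C across a range of peptide concentrations. Nonsaturable binding was taken with 1 × 10^-6 M unlabeled (Nle11)-HG-13. Quadruplicate determinations.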

In assay [3] the test system is Rattus norvegicus. The experiment in a line: Compound was tested in vivo for activity against gastrin induced acid secretion in rat. In kind it is functional. In a few lines:
(§1)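 In anaesthetized rats, peptide in alkaline aqueous solution was given as an iv bolus at various doses together with 80 pmol (Leu15)-HG-17 (submaximal dose). pH was recorded for 40 min. For each dose, H+ output with peptide plus gastrin was divided by output with gastrin alone and expressed as percent inhibition.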

In assay [4] the test system is Rattus norvegicus. The experiment in a line: Compound was tested in vivo for activity against gastrin induced acid secretion in rat; antagonist. In kind it is functional, organism-based. Particulars: filed as antagonist. In a few lines:
as §1

With `CC(C)C[C@H](NC[C@H](Cc1c[nH]c2ccccc12)NC(=O)OC(C)(C)C)C(=O)N[C@@H](CC(=O)O)C(=O)N[C@@H](Cc1ccccc1)C(N)=O`, in the assay on Rattus norvegicus [1], the Activity result was “Agonist”. For the same molecule, the IC50 (commonly the concentration at which inhibition is half-maximal) in assay [2] stood at 300 nM.
Regarding `CC(C)C[C@@H](CN[C@@H](CC(=O)O)C(=O)N[C@@H](Cc1ccccc1)C(N)=O)NC(=O)[C@H](Cc1c[nH]c2ccccc12)NC(=O)OC(C)(C)C`, the IC50 in assay [2] came to 250 nM. Moreover, the ED50 (as a rule, the dose that gives a 50% effect, or the effect in half of the subjects) in the assay with Rattus norvegicus [3] was found to be 0.3 mg/kg. The Activity result in the assay with Rattus norvegicus [4] is “Antagonist”.
The corresponding values for `CC(C)C[C@H](NC(=O)[C@H](Cc1c[nH]c2ccccc12)NC(=O)OC(C)(C)C)C(=O)N[C@H](CN[C@@H](Cc1ccccc1)C(N)=O)CC(=O)O` are 5000 nM, 15 mg/kg and “Antagonist”.
For the molecule `CC(C)C[C@H](NC(=O)[C@H](Cc1c[nH]c2ccccc12)NC(=O)OC(C)(C)C)C(=O)N[C@@H](CC(=O)O)C(=O)N[C@@H](Cc1ccccc1)C(N)=O` (Boc-WLDF-NH2), in the assay with Rattus norvegicus [1], the Activity result was “Agonist”. The IC50 in assay [2] turned out to be 500 nM.
